OPRM1-OPRD1 ag: OPRM1-OPRD1 heterodimerization agonism. P35372+P41143. cells, luminescence. activation, % at 9.3 µM. hit rate 0.3% among 340,000. AID 504326; in the data active = activation above about 18%
HTR5A ag: activates human HTR5A in OPRM1-OPRD1 agonist counter-screen; P47898; HTR5A agonist assay, luminescence, cell-based; activation, % at 9.3 µM; hit rate 0.61% among 340,000; in the data active = activation mostly above about 9.5%, no sharp cut-off; inactive = mostly below about 7.6%
MC4R barr agon: agonists of human melanocortin 4 receptor (MC4R) beta-arrestin; P32245; U2OS MC4R beta-arrestin complementation, luminescence; percent of melanotan II response, DMSO zero; activation, % at 8.9 µM; hit rate 0.98% among 360,000;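 active = activation above a per-plate cutoff, the mean activation of sample wells on that plate plus 3 SD, cut at about 8% in these data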
Target sequence (P32245 whole entry, looked up): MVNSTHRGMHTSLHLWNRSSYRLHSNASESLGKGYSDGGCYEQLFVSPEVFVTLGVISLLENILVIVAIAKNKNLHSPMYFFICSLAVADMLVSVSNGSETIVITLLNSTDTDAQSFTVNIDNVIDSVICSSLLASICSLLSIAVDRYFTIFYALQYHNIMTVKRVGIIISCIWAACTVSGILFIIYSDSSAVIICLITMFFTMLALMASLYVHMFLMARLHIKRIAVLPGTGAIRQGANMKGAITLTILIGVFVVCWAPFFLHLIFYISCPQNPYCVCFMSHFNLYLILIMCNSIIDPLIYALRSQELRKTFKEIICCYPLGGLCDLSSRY
HTR5A inv ctr: counter-screen for OPRM1-OPRD1 inverse agonists: human HTR5A inverse agonism; HTR5A cell line, luminescence; AID 504634; hit rate 0.083% among 340,000; inhibition, % at 9.3 µM; P47898; in the data active = inhibition mostly above about 23%, no sharp cut-off; inactive = mostly below about 18%
OPRM1-OPRD1 inv: mu-delta opioid heterodimer inverse agonism. P35372+P41143. cell-based MOR-DOR heterodimer luminescence. inhibition, % at 9.3 µM. hit rate 0.21% among 340,000; in the data active = inhibition above about 22%, passing the limit was not always enough
MC4R antagonist: blocks human MC4R cAMP signaling | hit rate 0.48% among 360,000 | P32245 | MC4R-expressing cells, MTII-stimulated cAMP, LANCE TR-FRET | inhibition, % at 6.5 µM;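 active = inhibition above its plate's cutoff, the mean of tested wells on that plate plus 3 SD, cut at about 29% in these data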
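material = U2OS cells stably expressing human melanocortin 4 receptor (MC4R) | also added = Melanotan II challenge | dosing = single nominal compound dose of 6.5 µM | detection = TR-FRET with Eu-cAMP and labeled anti-cAMP, 671 nm | replication = singlicate | timing = compound 30 min, challenge 1 h, detection 1 h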
cAMP nonselect: nonselective cAMP signaling inhibitor, MC4R antagonist counter-screen; shares compounds with MC4R antagonist; parental U2OS, forskolin cAMP, LANCE TR-FRET; inhibition, % at 6.5 µM; hit rate 26% among 1,600; AID 602193;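 active = mean inhibition over triplicates above the low-control well mean plus 3 SD, set per campaign, cut at about 13% in these data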;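 also: signal is single emission at 671 nm which falls as cellular cAMP rises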
MC4R antag conf: human MC4R cAMP antagonism confirmation | shares compounds with MC4R antagonist | MC4R-expressing cells, MTII-stimulated cAMP, TR-FRET | inhibition, % at 6.5 µM | hit rate 27% among 1,600; in the data active = inhibition above about 29%
Numbers stand for hits; . = inactive; / = not tested or not shown; ! = not active in a repeat. A selection: hits, their analogues and other compounds. The true share with any hit is near 2.4%.

SMILES	OPRM1-OPRD1 ag	HTR5A ag	MC4R barr agon	HTR5A inv ctr	OPRM1-OPRD1 inv	MC4R antagonist	cAMP nonselect	MC4R antag conf
COc1ccc(C(C(=O)NC2CCCCC2)N(Cc2cccnc2)C(=O)c2snc(C(N)=O)c2N)cc1 (stereo unspecified)	.	.	.	.	.	31	.	.
O=C(CSc1nnc(-c2n[nH]c3ccccc23)n1-c1ccccc1)Nc1cccc(Cl)c1	.	.	.	.	.	.	/	/
CC(Sc1nc(N)cc(=O)[nH]1)C(=O)NC1CCCCC1 (stereo unspecified)	.	.	.	.	.	.	/	/
COc1ccc2c(C=Nc3c(C)n(C)n(-c4ccccc4)c3=O)c(O)n(Cc3ccco3)c(=O)c2c1	.	.	.	.	.	37!	.	.
CC1(C(=O)N/N=C/c2c(F)c(F)c(F)c(F)c2F)CC1(Cl)Cl (stereo unspecified)	.	.	.	.	.	32	.	54
COc1ccc(-c2nnn(CC(=O)N(CC3CCCO3)C(C(=O)NC(C)(C)C)c3ccco3)n2)cc1OC (stereo unspecified)	.	.	.	.	.	.	/	/
COc1ccc(-c2csc3ncnc(N4CCN(c5ccccc5Cl)CC4)c23)cc1	.	.	.	.	.	29	.	29
COC(=O)COc1ccc(S(=O)(=O)N2CCN(c3ccccc3)CC2)cc1	.	.	.	.	.	50.0	13.7	.
CCCCN(Cc1ccco1)C(=O)C1CCCN(c2ncnc3c2nc2n3CCCCC2)C1 (stereo unspecified)	.	.	.	.	.	32.1	.	.
O=C(COC(=O)c1ccc(F)c([N+](=O)[O-])c1)NC(=O)NCc1ccccc1	.	.	.	.	.	.	/	/
CC(=O)Nc1ccc(-c2csc(NC(=O)C3CC(=O)N(c4ccc5c(c4)OCCO5)C3)n2)cc1 (stereo unspecified)	.	.	.	.	.	35	.	.
S=c1[nH]nc(-c2ccccn2)n1/N=C/c1ccc(-c2ccccc2Br)o1	.	.	.	.	.	94.4	58.2	125.7
CC(C)(C)C(=O)COC(=O)CNC(=O)c1ccc(Oc2ccccc2)cc1	.	.	.	.	.	29	.	.
Cc1cc(C)cc(C(=O)NC(CC(N)=O)c2ccc(N3CCN(C)CC3)c([N+](=O)[O-])c2)c1 (stereo unspecified)	.	.	.	.	.	.	/	/
CN(C)C(=O)c1cn(-c2ccc(Cl)cc2)c(=O)c2ccccc12	.	.	.	.	.	32.1	.	.
COc1ccc(-c2cc(NC=O)c3ncc(-c4cccc(OC)c4)n3c2)cc1	/	/	.	/	/	.	/	/
CC(=O)N(CCc1ccccc1)c1ccc2c(c1)C1CC2CCN1C(=O)OCc1ccccc1 (stereo unspecified)	/	/	.	/	/	.	/	/
COc1ccccc1C(C)NCC(=O)Nc1c(F)cccc1F (stereo unspecified)	.	.	.	.	.	.	/	/
Oc1ccc(Cl)cc1N=Cc1sc2ccccc2c1Cl	.	.	.	.	.	.	/	/
O=C(Nc1nc(-c2ccc(F)cc2)cs1)c1ccc(N2C(=O)CCC2=O)cc1	.	.	.	.	.	.	/	/
O=C1OCCC1Sc1nc2cc(Cl)ccc2n1Cc1ccccc1 (stereo unspecified)	.	.	.	.	.	48	.	33
Cn1cccc1C(C#N)(CC#N)c1cccc(F)c1C#N (stereo unspecified)	.	.	.	.	.	.	/	/
COc1ccc(C(C)=O)cc1COC(=O)c1cccnc1Cl	.	.	.	.	.	.	/	/
COC(=O)c1cc(NC(=O)c2ccc(C)cc2)c(=O)oc1C	.	.	.	.	.	.	/	/
S=c1nc(Cc2ccccc2)[nH]c2ccccc12	.	.	.	.	.	.	/	/
SMILES	OPRM1-OPRD1 ag	HTR5A ag	MC4R barr agon	HTR5A inv ctr	OPRM1-OPRD1 inv	MC4R antagonist	cAMP nonselect	MC4R antag conf
COc1ccccc1NC(=S)N1CCC(NC(=O)NC23CC4CC(CC(C4)C2)C3)CC1	.	.	.	.	.	34	.	.
COc1ccccc1NC(=O)Nc1ccc(F)c(F)c1	.	.	.	.	.	.	/	/
Cc1cccc(NC(=O)CN(C)C(C)C(=O)Nc2ccc(S(=O)(=O)N3CCCC3)cc2)c1C (stereo unspecified)	.	.	.	.	.	.	/	/
CCc1nc2ccc(C(=O)NCc3ccc4c(c3)OCO4)cn2c1N(CCC(C)C)CCN(C)C	/	/	.	/	/	31.1	.	46.6
O=C1C(F)=CC(COC(c2ccccc2)(c2ccccc2)c2ccccc2)OC1n1cc(F)c(=O)[nH]c1=O (stereo unspecified)	.	.	.	.	.	29.5	.	.
COc1ccccc1OCCn1cc(/C=C(\C#N)C(=O)NCc2ccco2)c2ccccc21	.	.	.	.	.	.	/	/
CCN(CC)CCNC(=O)Cc1c(C(=O)O)n(CC)c2ccccc12	.	.	.	.	.	.	/	/
Cc1ccc(S(=O)(=O)NCC(=O)OCC(=O)NCc2ccc(F)cc2)cc1	.	.	.	.	.	34	18	.
CC1=Nc2ccc(C)cc2/C1=C/c1c(N)n2c(S(=O)(=O)C(C)C)nsc2nc1=O	.	.	.	.	.	33.0	.	.
CC(C)CNC(=O)COC(=O)CNC(=O)c1cc(Cl)cc([N+](=O)[O-])c1	.	.	.	.	.	33	17	32
COc1cc2c(cc1NC(=O)COC(=O)CNS(=O)(=O)c1ccc(C)cc1)oc1ccccc12	.	.	.	.	.	30	.	41
O=C(NC(=S)Nc1ccc(O)cc1)c1ccccc1Cl	.	.	.	.	.	.	/	/
COCCn1c(Cc2ccccc2)nnc1SCC(=O)Nc1oc(C)c2c(C)n[nH]c(=O)c12	.	.	.	.	.	.	/	/
Cc1nc(-c2cccc(NC(=O)c3ccc(Cl)c(S(=O)(=O)N4CCCC4)c3)c2)cs1	/	/	.	/	/	31	.	.
Cc1ccc(-n2nc(C)c3c(C(=O)OCC(=O)N(C)C4CCS(=O)(=O)C4)cc(-c4ccccc4)nc32)cc1 (stereo unspecified)	.	.	.	.	.	.	/	/
Cc1cc(NS(=O)(=O)c2ccc(NC(=O)/C=C/c3ccc(Br)cc3)cc2)no1	.	.	.	.	.	.	/	/
CCn1c(SCC(=O)Nc2cc(C)on2)nc2c1c(=O)n(C)c(=O)n2C	.	.	.	.	.	.	/	/
COc1ccc(-n2cccc2/C=C2\C(=N)N3N=C(C(C)C)SC3=NC2=O)cc1	.	.	.	.	.	46.6	.	.
CCNc1nc(NCC)n2c(SCC(=O)Nc3ccccc3C(F)(F)F)nnc2n1	.	.	.	.	.	.	/	/
COc1ccc(CCN2C(=NC(=O)C(C)C)SC3CS(=O)(=O)CC32)cc1OC (stereo unspecified)	.	.	.	.	.	.	/	/
O=C(Nc1nnc(SCc2ccc(F)cc2)s1)c1cnccn1	.	.	.	.	.	32	.	.
C=CCn1c(Sc2ncc([N+](=O)[O-])s2)n[nH]c1=O	.	.	.	.	.	43	30	31
